From ChEMBL document CHEMBL1137008, “Cancer preventive agents 9. Betulinic acid derivatives as potent cancer chemopreventive agents” (Bioorg Med Chem Lett, 2009)

Tests used:
[1] = Cytotoxicity against human Raji cells assessed as cell viability at 500 molar ratio after 48 hrs by trypan blue staining method; assay type: cell-based; details: read-out: Activity
Method in brief: (§1)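 Raji cells (EBV genome-carrying, Burkitt's lymphoma) grown in RPMI-1640 with 10% FBS; incubated 48 h at 37 °C with 4 mM n-butyric acid, 32 pM TPA and test compound in DMSO at stated compound/TPA molar ratio; viability determined by Trypan blue staining.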

Raji [2] = assay: Inhibition of TPA-induced EBV-early antigen activation in human Raji cells assessed as EA induction at 10 molar ratio after 48 hrs relative to TPA; assay type: cell-based; set-up: scale not given: the % may be the effect or the level left; details: human gammaherpesvirus 4
Method in brief: (§2)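 Raji cells (virus non-producer, spontaneous EA activation <0.1%) incubated 48 h at 37 °C with 4 mM n-butyric acid plus 32 pM TPA and compound in DMSO; smears stained by indirect immunofluorescence with NPC patient EBV-EA-positive serum, ≥500 cells counted; EA-positive cells expressed relative to butyrate+TPA control (100%); triplicates; IC50 as mol ratio to 32 pmol TPA.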

Raji [3] = assay: Inhibition of TPA-induced EBV-early antigen activation in human Raji cells assessed as EA induction at 1000 molar ratio after 48 hrs relative to TPA; assay type: cell-based; set-up: scale not given: the % may be the effect or the level left; details: human gammaherpesvirus 4; method in brief: as §2
[4] = Cytotoxicity against human Raji cells assessed as cell viability at 100 molar ratio after 48 hrs by trypan blue staining method; assay type: cell-based; details: read-out: Activity; method in brief: as §1
[5] = Cytotoxicity against human Raji cells assessed as cell viability at 1000 molar ratio after 48 hrs by trypan blue staining method; assay type: cell-based; details: read-out: Activity; method in brief: as §1
[6] = Inhibition of TPA-induced EBV-early antigen activation in human Raji cells assessed as EA induction after 48 hrs relative to TPA; assay type: cell-based, human gammaherpesvirus 4; method in brief: as §2
Raji [7] = assay: Inhibition of TPA-induced EBV-early antigen activation in human Raji cells assessed as EA induction at 500 molar ratio after 48 hrs relative to TPA; assay type: cell-based; set-up: scale not given: the % may be the effect or the level left; details: human gammaherpesvirus 4; method in brief: as §2
[8] = Cytotoxicity against human Raji cells assessed as cell viability at 10 molar ratio after 48 hrs by trypan blue staining method; assay type: cell-based; details: read-out: Activity; method in brief: as §1
Raji [9] = assay: Inhibition of TPA-induced EBV-early antigen activation in human Raji cells assessed as EA induction at 100 molar ratio after 48 hrs relative to TPA; assay type: cell-based; set-up: scale not given: the % may be the effect or the level left; details: human gammaherpesvirus 4; method in brief: as §2

| SMILES | IC50 [6] | viability at 48 h, 500 molar ratio [1] | Activity (Raji [2]) | Activity (Raji [3]) | viability at 48 h, 100 molar ratio [4] | viability at 48 h, 1000 molar ratio [5] | Activity (Raji [7]) | viability at 48 h, 10 molar ratio [8] | Activity (Raji [9]) |
| --- | --- | --- | --- | --- | --- | --- | --- | --- | --- |
| C=C(C)[C@@H]1CC[C@]2(C(=O)O)CC[C@]3(C)[C@H](CC[C@@H]4[C@@]5(C)C[C@H](OC(=O)CC(C)(C)C(=O)O)C(C)(C)[C@@H]5CC[C@]43C)[C@@H]12 | 352 molar ratio | > 80% | 95.3% | 5.7% | > 80% | 60% | 35.6% | > 80% | 73.1% |
| C=C(C)[C@@H]1CC[C@]2(C(=O)O)CC[C@]3(C)[C@H](CC[C@@H]4[C@@]5(C)CC[C@H](OC(=O)C[C@H](C)C(=O)O)C(C)(C)[C@@H]5CC[C@]43C)[C@@H]12 | 308 molar ratio | > 80% | 94.2% | 0% | > 80% | 60% | 31.5% | > 80% | 71% |
| C=C(C)[C@@H]1CC[C@]2(C(=O)O)CC[C@]3(C)[C@H](CC[C@@H]4[C@@]5(C)CC[C@H](OC(=O)CC(C)(C)C(=O)O)C(C)(C)[C@@H]5CC[C@]43C)[C@@H]12 [BEVIRIMAT] | 396 molar ratio | > 80% | – | 6.1% | > 80% | 60% | 36.1% | > 80% | 74.2% |
| C=C(C)[C@@H]1CC[C@]2(C(=O)O)CC[C@]3(C)[C@H](CC[C@@H]4[C@@]5(C)[C@@H](C(=O)O)[C@H](OC(=O)CC(C)(C)C(=O)O)C(C)(C)[C@@H]5CC[C@]43C)[C@@H]12 | 349 molar ratio | > 80% | 93.8% | 5.1% | > 80% | 60% | 35% | > 80% | 72% |
| C=C(C)[C@@H]1CC[C@]2(C(=O)O)CC[C@]3(C)[C@H](CC[C@@H]4[C@@]5(C)CC[C@H](OC(=O)C=C(C)C)C(C)(C)[C@@H]5CC[C@]43C)[C@@H]12 | 285 molar ratio | > 80% | 88.7% | 0% | > 80% | 70% | 23.5% | > 80% | 62.5% |

More lines, main results first:

| IC50 [6] | SMILES | viability at 48 h, 500 molar ratio [1] | Activity (Raji [2]) | Activity (Raji [3]) | viability at 48 h, 100 molar ratio [4] | viability at 48 h, 1000 molar ratio [5] | Activity (Raji [7]) | viability at 48 h, 10 molar ratio [8] | Activity (Raji [9]) |
| --- | --- | --- | --- | --- | --- | --- | --- | --- | --- |
| 295 molar ratio | C=C(C)[C@@H]1CC[C@]2(C(=O)O)CC[C@]3(C)[C@H](CC[C@@H]4[C@@]5(C)CC[C@H](OC(=O)/C=C/C=C/C)C(C)(C)[C@@H]5CC[C@]43C)[C@@H]12 | > 80% | 90.2% | 0% | > 80% | 70% | 25.7% | > 80% | 65.7% |
| 390 molar ratio | C=C(C)[C@@H]1CC[C@]2(C(=O)O)CC[C@]3(C)[C@H](CC[C@@H]4[C@@]5(C)CC[C@H](OC(=O)CCCCCCC/C=C\C/C=C\CCCCC)C(C)(C)[C@@H]5CC[C@]43C)[C@@H]12 | > 80% | 94.8% | 7.3% | > 80% | 60% | 37.9% | > 80% | 75.9% |
| 445 molar ratio | C=C(C)[C@@H]1CC[C@]2(C(=O)O)CC[C@]3(C)[C@H](CC[C@@H]4[C@@]5(C)CC[C@H](OC(=O)CCCCCCC/C=C\C/C=C\C/C=C\CC)C(C)(C)[C@@H]5CC[C@]43C)[C@@H]12 | > 80% | 97% | 10.9% | > 80% | 60% | 43.3% | > 80% | 77.8% |
| 299 molar ratio | C=C(C)[C@@H]1CC[C@]2(C(=O)O)CC[C@]3(C)[C@H](CC[C@@H]4[C@@]5(C)CC[C@H](OC(=O)/C=C/C)C(C)(C)[C@@H]5CC[C@]43C)[C@@H]12 | > 80% | 91.6% | 0% | > 80% | 70% | 26.2% | > 80% | 66.7% |
